Molecules are shown by their SMILES. Calls of active or inactive are those of the source. The rule behind the calls is not given here.

What all share (assay type): cell-based
Test [1] concerns the target Tyrosine-protein kinase SYK (Rattus norvegicus) (UniProt Q64725). The test can be described thus: Inhibition of spleen tyrosine kinase in rat RBL-2H3 cells assessed as inhibition of IgE-induced upregulation of phospholipase Cgamma1 level at 50 uM after 30 mins by Western blotting. In outline:
(§1)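 IgE-sensitized RBL-2H3 cells were pretreated 30 min with 50 µM compound and stimulated with DNP-BSA. Lysates were run on SDS-PAGE and transferred to PVDF. Membranes were blocked 1 h in 5% nonfat milk, probed with primary antibody overnight at 4 °C, then HRP secondary antibody 1 h at room temperature. ECL chemiluminescence detection; three independent experiments.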

Test [2] has the same target. The test can be described thus: Inhibition of spleen tyrosine kinase in rat RBL-2H3 cells assessed as inhibition of IgE-induced increase of ROS level at 50 uM after 30 mins by FLIPR assay. A digest of the protocol: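 Sensitized RBL-2H3 cells (5 × 10^4/well) took up 10 µM CM-H2DCFDA for 30 min at 37 °C and were washed twice. Cells were exposed to 50 µM compound for 30 min, then challenged with DNP-BSA 10 µg/ml. DCF fluorescence (ex 490/em 530 nm) was read on a fluorometric imaging plate reader. DPI 200 nM served as control. Means ± SEM, n = 10.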

Test [3] shares this target. The test can be described thus: Inhibition of spleen tyrosine kinase in rat RBL-2H3 cells assessed as inhibition of IgE-induced upregulation of Lyn level at 50 uM after 30 mins by Western blotting. A digest of the protocol: as §1
Test [4] has the same target. The test can be described thus: Inhibition of spleen tyrosine kinase in rat RBL-2H3 cells assessed as inhibition of IgE-induced increase of intracellular calcium level at 50 uM after 30 mins by FLIPR assay. A digest of the protocol: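 IgE-sensitized RBL-2H3 cells (5 × 10^4/well; anti-DNP IgE 0.45 µg/ml, 24 h) were loaded with Fluo-3AM for 1 h. Cells were washed and held 30 min in loading buffer containing 50 µM compound, then stimulated with DNP-BSA 10 µg/ml. Fluorescence (ex 490/em 530 nm) was recorded on a fluorometric imaging plate reader. Means ± SEM, n = 12.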
In general terms: Calcium assays in cells follow changes in intracellular calcium, usually with a dye or a luminescent sensor.

Test [5] has the same target. Kind of test: Inhibition of spleen tyrosine kinase in rat RBL-2H3 cells assessed as inhibition of IgE-induced degranulation after 1 hr by beta-hexosaminidase release assay. In outline: (§2)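 RBL-2H3 cells (2 × 10^4/well) cultured 1 h, then sensitized with anti-DNP IgE 0.45 µg/ml for 24 h. Cells were washed in Siraganian buffer A (PIPES, pH 7.2) and equilibrated in buffer B at 37 °C for 10 min. Compound was added at 37 °C for 30 min, then DNP-BSA 10 µg/ml for 10 min. Supernatant β-hexosaminidase was read with p-nitrophenyl-N-acetyl-β-D-glucosaminide at A405, corrected for direct enzyme inhibition.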

For test [6] the target is unchanged. Kind of test: Inhibition of spleen tyrosine kinase in rat RBL-2H3 cells assessed as inhibition of IgE-induced upregulation of phospholipase 2 level at 50 uM after 30 mins by Western blotting. A digest of the protocol:
as §1
For orientation: In western blotting, separated proteins are transferred to a membrane and probed.

Test [7] shares this target. Kind of test: Inhibition of spleen tyrosine kinase in rat RBL-2H3 cells assessed as inhibition of IgE-induced upregulation of ERK1/2 level at 50 uM after 30 mins by Western blotting. A digest of the protocol: as §1
Test [8] shares this target. Kind of test: Inhibition of spleen tyrosine kinase in rat RBL-2H3 cells assessed as inhibition of IgE-induced upregulation of PI3K/Akt level at 50 uM after 30 mins by Western blotting. A digest of the protocol:
as §1

Test [9] has the same target. The test can be described thus: Inhibition of spleen tyrosine kinase in rat RBL-2H3 cells assessed as inhibition of IgE-induced upregulation of p38 level at 50 uM after 30 mins by Western blotting. In outline:
as §1

Test [10] has the same target. Kind of test: Inhibition of spleen tyrosine kinase in rat RBL-2H3 cells assessed as inhibition of IgE-induced upregulation of JNK level at 50 uM after 30 mins by Western blotting. A digest of the protocol:
as §1

Test [11] shares this target. The test can be described thus: Inhibition of spleen tyrosine kinase in rat RBL-2H3 cells assessed as inhibition of IgE-induced upregulation of cPLA2 level at 50 uM after 30 mins by Western blotting. In outline:
as §1

The target is the same in test [12]. The test can be described thus: Inhibition of spleen tyrosine kinase in rat RBL-2H3 cells assessed as inhibition of IgE-induced degranulation at 10 to 100 uM after 1 hr by beta-hexosaminidase release assay. In outline:
as §2

Sequence of Tyrosine-protein kinase SYK (Rattus norvegicus) (Q64725 whole entry, looked up): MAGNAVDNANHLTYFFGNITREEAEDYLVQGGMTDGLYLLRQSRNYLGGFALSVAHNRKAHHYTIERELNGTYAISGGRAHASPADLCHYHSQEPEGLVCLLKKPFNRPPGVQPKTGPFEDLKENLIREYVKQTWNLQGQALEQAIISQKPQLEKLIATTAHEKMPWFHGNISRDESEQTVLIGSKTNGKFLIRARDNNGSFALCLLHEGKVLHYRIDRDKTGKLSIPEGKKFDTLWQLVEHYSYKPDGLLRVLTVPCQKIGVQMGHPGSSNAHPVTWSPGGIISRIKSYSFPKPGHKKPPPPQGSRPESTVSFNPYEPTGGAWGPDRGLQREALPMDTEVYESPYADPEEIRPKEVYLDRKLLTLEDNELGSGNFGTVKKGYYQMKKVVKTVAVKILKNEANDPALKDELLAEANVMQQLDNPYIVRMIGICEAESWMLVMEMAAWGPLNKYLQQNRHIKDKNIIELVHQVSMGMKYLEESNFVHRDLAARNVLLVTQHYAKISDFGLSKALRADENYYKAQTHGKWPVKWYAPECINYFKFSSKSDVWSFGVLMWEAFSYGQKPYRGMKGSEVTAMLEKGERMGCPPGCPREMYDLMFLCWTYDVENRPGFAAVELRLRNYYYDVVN

On to `O=C(O)/C=C/c1ccccc1`, for which the inhibition result in test [1], in test [2], in test [4] and in test [6] was “Active” in each case. Also, the inhibition entry in [3] was “inactive”. The inhibition result in test [5] was “Dose-dependent effect”.

Consider `COC(=O)/C=C/c1ccc(O[C@@H]2O[C@H](CO)[C@@H](O)[C@H](O)[C@H]2O)cc1`, for which the inhibition result in test [1], in test [7], in test [2], in test [8], in test [4] and in test [9] was “Active” each time. Moreover, the inhibition entry in test [10], in test [11] and in [6] was “Active” each time. The inhibition result in [3] was “inactive”. The inhibition entry in [5] was “Dose-dependent effect”.

Take `O=C(O)/C=C/c1ccc(O)cc1`: the inhibition entry in test [12] is “inactive”.

With `O=C(/C=C/c1ccccc1)O[C@@H]1O[C@H](CO)[C@@H](O)[C@H](O)[C@H]1O`, the inhibition result in test [12] was “Active”.

The values are drawn from ChEMBL document CHEMBL1212882, “Phenolic constituents isolated from Fragaria ananassa Duch. inhibit antigen-stimulated degranulation through direct inhibition of spleen tyrosine kinase activation” (Bioorg Med Chem, 2010).
